The source made the active and inactive calls.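 Rule for the calls: active = strong luminescence drop, meaning toxicity to breast epithelial cells with E-cadherin silenced, a stem-like cancer model; inactive = the rest.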
Columns and labels:
[1] = system: HMLE_shECad viability, CellTiter-Glo luminescence, 72 h; test: cytotoxicity toward E-cadherin-knockdown HMLE CSC-like cells – cell-based, CellTiter-Glo luminescence, dry powder, dose response (AID 588704)
Outline: (§1)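 Material: HMLE breast cells with E-cadherin knockdown (shECad), EMT-induced, CSC-like; Quantity: 1000 cells per well at seeding; Timing: 72 h compound exposure, dosing at 24 h; Measured by: luminescent ATP assay (CellTiter-Glo); Control set: DMSO-only wells as normalization control; Repeats: two replicates (duplicate).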

[2] = as above; conditions: HMLE_shECad viability, CellTiter-Glo luminescence, 72 h
Outline: as §1

Q: With `CC(C)(C)c1ccc2c(c1)OC(C(=O)N/N=C/c1ccc[nH]1)CO2` (configuration not stated) as the molecule, how does the AC50 [1] read?
A: 3480 nM

Q: For `O=C(COc1cc(Cl)ccc1Cl)N/N=C/c1ccc[nH]1`, which AC50 [1] is on record?
A: 930 nM

Q: With `O=C(COc1ccc(Cl)cc1Cl)N/N=C/c1cnc[nH]1` as the molecule, how does the outcome [2] read?
A: inactive

Q: With `O=C(COc1c(Cl)cc(Cl)cc1Cl)N/N=C/c1ccc[nH]1` as the molecule, how does the AC50 [1] read?
A: 470 nM

Q: Which AC50 [1] does the source give for `Cc1cc(Cl)ccc1OCC(=O)N/N=C/c1ccc[nH]1` here?
A: 4580 nM

Q: With `O=C(COc1ccc(Cl)cc1Cl)N/N=C/c1ccc[nH]1` as the molecule, how does the AC50 [1] read?
A: 3390 nM

Q: With `O=C(N/N=C/c1ccc[nH]1)c1cc2ccccc2o1` as the molecule, how does the AC50 [1] read?
A: 2460 nM

From PubChem BioAssay AID588704 (Broad Institute, 2011)
